ChEMBL document CHEMBL1133675, “New substituted 1-(2,3-dihydrobenzo[1, 4]dioxin-2-ylmethyl)piperidin-4-yl derivatives with alpha(2)-adrenoceptor antagonist activity” (J Med Chem, 2000)
The source made the active and inactive calls. Unless noted, the calls are words filed in the database; no cut-off is given here.

Legend:
Mus musculus [1] = assay: In vivo antagonism of guanabenz-induced hypothermia in mice after intraperitoneal administration at a dose of 0.63 mg/kg; type: functional; details: ip
Procedure, shortened: (§1)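 Male NMRI mice, 30-32 g, 5 per dose; test drug or vehicle given ip, then 5 min later guanabenz 1 mg/kg ip. Rectal temperature read by thermistor probe 25 min after guanabenz. Inhibition means temperature > 36 °C. […] Active dose range = doses inhibiting in more than 80% of animals.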

[2] = target: T1, Adrenergic receptor alpha-1 (Rattus norvegicus, UniProt P15823+P23944+P43140); assay: In vitro inhibition of specific binding of [3H]- prazosin to alpha-1 adrenergic receptor site in rat brain membranes.; type: cell membranes
T1 sequence (P15823 whole entry): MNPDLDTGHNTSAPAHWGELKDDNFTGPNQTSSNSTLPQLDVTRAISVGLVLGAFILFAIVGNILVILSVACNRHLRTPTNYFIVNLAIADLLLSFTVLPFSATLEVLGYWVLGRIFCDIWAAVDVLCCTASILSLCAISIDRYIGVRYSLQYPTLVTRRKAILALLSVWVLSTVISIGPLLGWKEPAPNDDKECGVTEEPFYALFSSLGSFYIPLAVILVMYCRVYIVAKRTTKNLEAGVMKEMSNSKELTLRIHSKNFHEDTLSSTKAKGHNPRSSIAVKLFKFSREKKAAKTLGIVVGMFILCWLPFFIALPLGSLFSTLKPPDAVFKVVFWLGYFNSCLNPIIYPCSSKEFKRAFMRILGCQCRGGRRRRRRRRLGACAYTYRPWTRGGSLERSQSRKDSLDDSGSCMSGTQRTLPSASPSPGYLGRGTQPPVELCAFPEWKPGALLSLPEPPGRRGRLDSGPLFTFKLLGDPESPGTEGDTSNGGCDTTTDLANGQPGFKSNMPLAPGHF
T1 sequence (P23944 whole entry): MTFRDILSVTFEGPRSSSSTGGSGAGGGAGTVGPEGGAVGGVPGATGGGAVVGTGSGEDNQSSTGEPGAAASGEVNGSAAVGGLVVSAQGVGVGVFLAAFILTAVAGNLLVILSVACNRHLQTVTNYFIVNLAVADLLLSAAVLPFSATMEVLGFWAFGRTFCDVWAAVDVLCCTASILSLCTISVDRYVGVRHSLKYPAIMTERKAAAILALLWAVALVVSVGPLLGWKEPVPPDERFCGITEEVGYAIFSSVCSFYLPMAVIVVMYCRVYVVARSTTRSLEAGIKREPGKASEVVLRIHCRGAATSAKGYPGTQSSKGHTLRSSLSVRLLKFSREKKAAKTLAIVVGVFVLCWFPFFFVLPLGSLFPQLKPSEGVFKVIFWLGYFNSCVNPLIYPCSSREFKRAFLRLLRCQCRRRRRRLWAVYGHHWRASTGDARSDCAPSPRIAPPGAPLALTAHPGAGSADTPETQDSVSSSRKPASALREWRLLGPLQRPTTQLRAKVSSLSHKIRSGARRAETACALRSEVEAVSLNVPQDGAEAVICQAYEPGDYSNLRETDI
T1 sequence (P43140 whole entry): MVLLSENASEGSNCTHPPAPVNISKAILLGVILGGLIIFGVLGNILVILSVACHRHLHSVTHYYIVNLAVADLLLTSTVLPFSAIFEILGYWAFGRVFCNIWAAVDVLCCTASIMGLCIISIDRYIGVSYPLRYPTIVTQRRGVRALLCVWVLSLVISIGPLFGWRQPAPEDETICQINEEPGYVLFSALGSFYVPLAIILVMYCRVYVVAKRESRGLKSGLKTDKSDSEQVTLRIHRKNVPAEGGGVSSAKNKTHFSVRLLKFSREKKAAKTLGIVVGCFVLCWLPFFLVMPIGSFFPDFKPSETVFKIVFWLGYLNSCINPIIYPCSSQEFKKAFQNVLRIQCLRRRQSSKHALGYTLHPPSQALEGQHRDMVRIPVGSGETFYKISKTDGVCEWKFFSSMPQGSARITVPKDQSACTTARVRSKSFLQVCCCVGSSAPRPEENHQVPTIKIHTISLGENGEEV

[3] = target: T2, Adrenergic receptor alpha-2 (Rattus norvegicus, UniProt P22086+P19328+P22909); assay: In vitro inhibition of binding of [3H]-RX-821002 to alpha-2 adrenergic receptor site in rat brain membranes.; type: cell membranes
T2 sequence (P22086 whole entry): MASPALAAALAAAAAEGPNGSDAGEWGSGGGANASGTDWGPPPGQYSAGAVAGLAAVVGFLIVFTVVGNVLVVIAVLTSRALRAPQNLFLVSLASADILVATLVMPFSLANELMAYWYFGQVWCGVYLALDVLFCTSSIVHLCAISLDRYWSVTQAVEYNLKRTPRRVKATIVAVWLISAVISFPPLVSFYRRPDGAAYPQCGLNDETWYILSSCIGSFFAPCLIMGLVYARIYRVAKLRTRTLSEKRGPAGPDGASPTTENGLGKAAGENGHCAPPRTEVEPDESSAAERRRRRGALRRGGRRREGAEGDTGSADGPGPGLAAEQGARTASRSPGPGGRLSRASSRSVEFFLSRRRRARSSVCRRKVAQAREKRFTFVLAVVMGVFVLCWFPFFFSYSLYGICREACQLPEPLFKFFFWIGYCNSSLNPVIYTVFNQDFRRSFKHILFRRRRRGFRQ
T2 sequence (P19328 whole entry): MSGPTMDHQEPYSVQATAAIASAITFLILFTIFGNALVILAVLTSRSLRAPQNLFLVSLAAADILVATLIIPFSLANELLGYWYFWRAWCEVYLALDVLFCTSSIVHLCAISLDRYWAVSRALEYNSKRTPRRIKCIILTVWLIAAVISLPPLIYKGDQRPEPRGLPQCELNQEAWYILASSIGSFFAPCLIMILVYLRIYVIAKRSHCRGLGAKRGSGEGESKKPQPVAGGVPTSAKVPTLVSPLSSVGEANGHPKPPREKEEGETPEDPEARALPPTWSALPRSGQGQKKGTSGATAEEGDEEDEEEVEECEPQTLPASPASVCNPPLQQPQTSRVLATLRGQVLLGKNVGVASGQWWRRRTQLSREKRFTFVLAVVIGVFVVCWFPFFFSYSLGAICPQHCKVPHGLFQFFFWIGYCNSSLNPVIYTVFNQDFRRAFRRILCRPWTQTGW
T2 sequence (P22909 whole entry): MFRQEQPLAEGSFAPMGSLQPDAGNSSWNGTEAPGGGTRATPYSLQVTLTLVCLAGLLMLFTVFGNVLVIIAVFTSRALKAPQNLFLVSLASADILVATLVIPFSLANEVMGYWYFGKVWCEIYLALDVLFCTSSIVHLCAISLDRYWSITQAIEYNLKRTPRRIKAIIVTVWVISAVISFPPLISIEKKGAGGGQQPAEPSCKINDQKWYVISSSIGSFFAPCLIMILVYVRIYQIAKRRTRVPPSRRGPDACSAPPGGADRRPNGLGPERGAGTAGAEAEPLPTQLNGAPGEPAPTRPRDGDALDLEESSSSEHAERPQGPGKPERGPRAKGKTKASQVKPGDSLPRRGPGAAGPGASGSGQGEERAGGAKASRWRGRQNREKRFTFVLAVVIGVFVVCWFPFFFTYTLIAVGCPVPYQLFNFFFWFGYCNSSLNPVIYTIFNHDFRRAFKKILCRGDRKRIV

D(2) dopamine receptor = D(2) dopamine receptor (Rattus norvegicus, UniProt P61169); assay: In vitro inhibition of specific binding of [3H]-YM 09151-2 to Dopamine receptor D2 site in rat striatal tissue.; type: tissue-based, Striatum
Mus musculus [4] = assay: In vivo antagonism of guanabenz-induced hypothermia in mice after peroral administration at a dose of 2.5-40 mg/kg; type: functional; details: po
Procedure, shortened: (§2)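 Male NMRI mice (30-32 g), five per dose; vehicle or drug by oral gavage, guanabenz 1 mg/kg ip 35 min later. Rectal temperature by thermistor 25 min post-guanabenz; inhibition scored as temperature > 36 °C. Active range is doses giving inhibition in more than 80% of mice.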

Mus musculus [5] = assay: In vivo antagonism of guanabenz-induced hypothermia in mice after intraperitoneal administration at a dose of 10 mg/kg; type: functional; details: ip; procedure, shortened: as §1
Mus musculus [6] = assay: In vivo antagonism of guanabenz-induced hypothermia in mice after intraperitoneal administration; type: functional; details: ip; procedure, shortened: as §1
Mus musculus [7] = assay: In vivo antagonism of guanabenz-induced hypothermia in mice after intraperitoneal administration at a dose of 10-40 mg/kg; type: functional; details: ip; procedure, shortened: as §1
Mus musculus [8] = assay: In vivo antagonism of guanabenz-induced hypothermia in mice after intraperitoneal administration; […]; type: functional, organism-based; procedure, shortened: as §1
Mus musculus [9] = assay: In vivo antagonism of guanabenz-induced hypothermia in mice after peroral administration; Inactive; type: functional, organism-based
Procedure, shortened: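 Male NMRI mice (30-32 g), five per dose; vehicle or drug by oral gavage, guanabenz 1 mg/kg ip 35 min later. Rectal temperature by thermistor 25 min post-guanabenz; inhibition scored as temperature > 36 °C. […] Active range is doses giving inhibition in more than 80% of mice.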

Mus musculus [10] = assay: In vivo antagonism of guanabenz-induced hypothermia in mice after intraperitoneal administration at a dose of 0.04-10 mg/kg; type: functional; details: ip; procedure, shortened: as §1
Mus musculus [11] = assay: In vivo antagonism of guanabenz-induced hypothermia in mice after peroral administration at a dose of 10-40 mg/kg; type: functional; details: po
Procedure, shortened: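 Male NMRI mice (30-32 g) dosed by oral gavage with drug or vehicle; 35 min later, guanabenz 1 mg/kg ip. Rectal temperature was taken 25 min after guanabenz with a thermistor probe. Inhibition meant temperature > 36 °C. Five mice were used per dose. The active dose range is the doses inhibiting hypothermia in more than 80% of animals.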

Mus musculus [12] = assay: In vivo antagonism of guanabenz-induced hypothermia in mice after intraperitoneal administration at a dose of 0.63-10 mg/kg; type: functional; details: ip
Procedure, shortened: (§3)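 Male NMRI mice, 30-32 g, 5 per dose; test drug or vehicle given ip, then 5 min later guanabenz 1 mg/kg ip. Rectal temperature read by thermistor probe 25 min after guanabenz. Inhibition means temperature > 36 °C. Active dose range = doses inhibiting in more than 80% of animals.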

Mus musculus [13] = assay: In vivo antagonism of guanabenz-induced hypothermia in mice after intraperitoneal administration at a dose of 2.5-10 mg/kg; type: functional; details: ip; procedure, shortened: as §3
Mus musculus [14] = assay: In vivo antagonism of guanabenz-induced hypothermia in mice after peroral administration at a dose of 10 mg/kg; type: functional; details: route oral; procedure, shortened: as §2
Mus musculus [15] = assay: In vivo antagonism of guanabenz-induced hypothermia in mice after intraperitoneal administration at a dose of 1 mg/kg; type: functional; details: ip; procedure, shortened: as §1

Sequence of D(2) dopamine receptor (P61169 whole entry): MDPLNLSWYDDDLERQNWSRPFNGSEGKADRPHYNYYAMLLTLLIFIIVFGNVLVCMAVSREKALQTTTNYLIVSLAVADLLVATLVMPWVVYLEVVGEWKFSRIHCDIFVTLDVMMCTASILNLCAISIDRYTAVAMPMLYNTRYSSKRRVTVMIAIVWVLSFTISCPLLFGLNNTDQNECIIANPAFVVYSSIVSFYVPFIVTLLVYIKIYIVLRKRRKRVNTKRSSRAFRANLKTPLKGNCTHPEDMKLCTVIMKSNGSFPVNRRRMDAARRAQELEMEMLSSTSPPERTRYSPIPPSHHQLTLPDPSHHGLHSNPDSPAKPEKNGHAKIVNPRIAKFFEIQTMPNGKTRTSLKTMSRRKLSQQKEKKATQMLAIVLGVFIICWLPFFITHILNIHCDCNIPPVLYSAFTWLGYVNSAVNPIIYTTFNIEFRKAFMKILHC

Compound | IC50 [2] | IC50 [3] | IC50 (D(2) dopamine receptor) | also measured
COc1ccc(NC(=O)NCCC2CCN(CC3COc4ccccc4O3)CC2)cc1 (stereo not given) |  |  |  | ED50 (Mus musculus [1]): 0.27 mg/kg
O=C1Nc2ccccc2CN1CC1CCN(CC2COc3ccccc3O2)CC1 (stereo not given) | 70 nM | 25 nM | 550 nM | 
CCOc1cccc(OCC)c1N1CCN(CCC2CCN(CC3COc4ccccc4O3)CC2)C1=O (stereo not given) | 70 nM | 4 nM | 135 nM | ED50 (Mus musculus [4]): 0.53 mg/kg; ED50 (Mus musculus [5]): 0.89 mg/kg
O=C(NCCC1CCN(CC2COc3ccccc3O2)CC1)NCc1ccccc1 (stereo not given) |  |  |  | ED50 (Mus musculus [6]): 1.78 mg/kg
O=C1N(CCC2CCN(CC3COc4ccccc4O3)CC2)CCN1c1ccc(F)cc1 (stereo not given) |  |  |  | ED50 (Mus musculus [7]): 2.51 mg/kg
O=C(NCCC1CCN(CC2COc3ccccc3O2)CC1)Oc1ccccc1 (stereo not given) |  |  |  | NA (Mus musculus [8]): inactive; NA (Mus musculus [9]): inactive
S=C(NCCC1CCN(CC2COc3ccccc3O2)CC1)Nc1ccccc1 (stereo not given) |  |  |  | ED50 (Mus musculus [10]): 0.02 mg/kg
O=C(NC(=S)NCCC1CCN(CC2COc3ccccc3O2)CC1)c1ccccc1 (stereo not given) |  |  |  | NA (Mus musculus [8]): inactive; NA (Mus musculus [9]): inactive
O=C(NCCC1CCN(CC2COc3ccccc3O2)CC1)c1ccccc1[N+](=O)[O-] (stereo not given) | 20 nM | 2 nM | 25 nM | 
c1ccc2c(c1)OCC(C1=NCCN1)O2 (stereo not given) [IDAZOXAN] |  |  | > 10000 nM | ED50 (Mus musculus [11]): 0.89 mg/kg; ED50 (Mus musculus [12]): 0.31 mg/kg
O=C1Nc2ccccc2CN1CCC1CCN(CC2COc3ccccc3O2)CC1 (stereo not given) | 18 nM | 5 nM | 16 nM | 
O=C(NCCC1CCN(CC2COc3ccccc3O2)CC1)C(c1ccccc1)c1ccccc1 (stereo not given) |  |  |  | NA (Mus musculus [8]): inactive; NA (Mus musculus [9]): inactive
COc1cc(OC)c(N2CCN(CCC3CCN(CC4COc5ccccc5O4)CC3)C2=O)c(OC)c1 (stereo not given) | 200 nM | 4.5 nM | 320 nM | ED50 (Mus musculus [4]): 1.07 mg/kg; ED50 (Mus musculus [13]): 0.41 mg/kg
Cc1cccc(C)c1N1CCN(CCC2CCN(CC3COc4ccccc4O3)CC2)C1=O (stereo not given) | 85 nM | 1.8 nM | 80 nM | ED50 (Mus musculus [11]): 5.01 mg/kg; ED50 (Mus musculus [13]): 0.41 mg/kg
O=C(NCCC1CCN(CC2COc3ccccc3O2)CC1)Nc1ccc(O)cc1 (stereo not given) |  |  |  | NA (Mus musculus [8]): inactive
O=C(Cc1ccccc1[N+](=O)[O-])NCCC1CCN(CC2COc3ccccc3O2)CC1 (stereo not given) | 11.5 nM | 1 nM | 1.8 nM | 
COC(=O)[C@@H]1[C@H]2C[C@H]3c4[nH]c5ccccc5c4CCN3C[C@@H]2CC[C@@H]1O [YOHIMBINE] |  |  | 1130 nM | ED50 (Mus musculus [14]): 1.23 mg/kg; ED50 (Mus musculus [15]): 0.56 mg/kg
COc1ccccc1CC(=O)NCCC1CCN(CC2COc3ccccc3O2)CC1 (stereo not given) | 70 nM | 10 nM | 50 nM | 
CC(C)c1cccc(C(C)C)c1N1CCN(CCC2CCN(CC3COc4ccccc4O3)CC2)C1=O (stereo not given) | 180 nM | 36 nM | 480 nM | 
